Active and inactive are the calls of the source. No cut-off for these calls is given here.
What was measured:
SGC-7901 [1] = assay: Induction of apoptosis in human SGC-7901 cells assessed as early apoptotic cells at 60 nM incubated for 48 hrs by annexin V-FITC and PI staining based flow cytometry analysis (reference value: 1.4 %); assay type: functional
MGC-803 [2] = assay: Induction of apoptosis in human MGC-803 cells assessed as upregulation of t-Bid at 20 to 60 nM incubated for 48 hrs by Western blot analysis; assay type: functional, cell-based; details: dose 20-60 nM
How it was run: (§1)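 Western blot on MGC-803 and SGC-7901 cells given 20, 40 and 60 nM compound or DMSO for 48 h. Denatured lysates were run on SDS-PAGE and transferred to PVDF, then probed with primary and secondary antibodies to detect apoptosis-related proteins.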

MGC-803 [3] = assay: Induction of apoptosis in human MGC-803 cells assessed as late apoptotic cells at 20 nM incubated for 48 hrs by annexin V-FITC and PI staining based flow cytometry analysis (reference value: 4.1 %); assay type: functional
HCT-116 = assay: Antiproliferative activity against human HCT-116 cells assessed as reduction in cell viability incubated for 48 hrs by MTT assay; assay type: functional, cell-based; details: HCT-116, 48 h
How it was run: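 MTT assay. 5,000 cells per well in RPMI-1640 with 10% FBS and penicillin/streptomycin at 37 °C, 5% CO2. Compound added 24 h after seeding and left for 48 h. MTT was then added for 4 h at 37 °C, formazan dissolved in DMSO and absorbance read at 490 nm. IC50 calculated from three independent experiments.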

SGC-7901 [4] = assay: Induction of apoptosis in human SGC-7901 cells assessed as upregulation of t-Bid at 20 to 60 nM incubated for 48 hrs by Western blot analysis; assay type: functional, cell-based; details: dose 20-60 nM
How it was run: (§2)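 Cells grown in RPMI-1640 with 10% FBS, penicillin/streptomycin at 37 °C, 5% CO2. Exposure to 20, 40 or 60 nM for 48 h alongside DMSO control. Lysates denatured, resolved by SDS-PAGE, transferred to PVDF, blocked, then probed with primary and secondary antibodies.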

MGC-803 [5] = assay: Induction of apoptosis in human MGC-803 cells assessed as early apoptotic cells at 40 nM incubated for 48 hrs by annexin V-FITC and PI staining based flow cytometry analysis (reference value: 2.9 %); assay type: functional
MGC-803 [6] = assay: Induction of apoptosis in human MGC-803 cells assessed as upregulation of Bax at 20 to 60 nM incubated for 48 hrs by Western blot analysis; assay type: functional, cell-based; details: dose 20-60 nM; how it was run: as §1
SGC-7901 [7] = assay: Induction of apoptosis in human SGC-7901 cells assessed as downregulation of Mcl-1 at 20 to 60 nM incubated for 48 hrs by Western blot analysis; assay type: functional, cell-based; details: dose 20-60 nM; how it was run: as §1
MGC-803 [8] = assay: Induction of cell cycle arrest in human MGC-803 cells assessed as upregulation of Histone-H3 Ser10 at 20 to 60 nM incubated for 48 hrs by Western blot analysis; assay type: functional, cell-based; details: dose 20-60 nM; how it was run: as §2
SGC-7901 [9] = assay: Induction of apoptosis in human SGC-7901 cells assessed as upregulation of Bax at 20 to 60 nM incubated for 48 hrs by Western blot analysis; assay type: functional, cell-based; details: dose 20-60 nM; how it was run: as §2
MGC-803 [10] = assay: Antiproliferative activity against human MGC-803 cells assessed as reduction in cell viability incubated for 48 hrs by MTT assay; assay type: functional, cell-based; details: MGC-803, 48 h
How it was run: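 MTT assay. Compound added 24 h after seeding and left for 48 h. MTT was then added for 4 h at 37 °C, formazan dissolved in DMSO and absorbance read at 490 nm. IC50 calculated from three independent experiments.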

MGC-803 [11] = assay: Cytotoxicity against human MGC-803 cells harboring SiYAP assessed as increase in cell viability at 20 to 60 nM incubated for 48 hrs by MTT assay; assay type: cell-based; details: mgc-803, 48 h, 0.06 µM, dose 20-60 nM
MGC-803 [12] = assay: Induction of apoptosis in human MGC-803 cells assessed as increase in caspase-3 cleavage at 20 to 60 nM incubated for 48 hrs by Western blot analysis; assay type: functional, cell-based; details: dose 20-60 nM; how it was run: as §1
MGC-803 [13] = assay: Activation of Hippo signaling pathway in human […] cells assessed as increase in LATS phosphorylation at 20 to 60 nM incubated for 48 hrs by Western blot analysis; assay type: cell-based; details: filed as activator, dose 20-60 nM
How it was run: (§3)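 Western blot on gastric cancer cells exposed to compound or DMSO at 20, 40 and 60 nM for 48 h. Cells were lysed, then the denatured lysates were separated by SDS-PAGE and transferred to PVDF. Membranes were blocked and probed with primary and then secondary antibodies. Hippo pathway proteins were detected.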

MGC-803 [14] = assay: Induction of apoptosis in human MGC-803 cells assessed as increase in caspase-9 cleavage at 20 to 60 nM incubated for 48 hrs by Western blot analysis; assay type: functional, cell-based; details: dose 20-60 nM; how it was run: as §1
SGC-7901 [15] = assay: Activation of Hippo signaling pathway in human SGC-7901 cells assessed as decrease in Bcl-2 expression incubated for 48 hrs by Western blot analysis; assay type: cell-based; details: filed as activator, dose 20-60 nM; how it was run: as §3
SGC-7901 [16] = assay: Induction of apoptosis in human SGC-7901 cells assessed as upregulation of DR5 at 20 to 60 nM incubated for 48 hrs by Western blot analysis; assay type: functional, cell-based; details: dose 20-60 nM; how it was run: as §2
SGC-7901 [17] = assay: Inhibition of tubulin polymerization in human SGC-7901 cells assessed as decrease in filamentous structure at 20 to 60 nmol/L by DAPI staining based microscopic analysis; assay type: cell-based; details: dose 20-60 nmol/L
How it was run: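 Cells cultured in RPMI-1640 with 10% FBS at 37 °C, 5% CO2, treated 48 h with 20, 40 and 60 nM; stained for β-tubulin (green) and nuclei (blue) and examined by microscopy.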

SGC-7901 [18] = assay: Induction of cell cycle arrest in human SGC-7901 cells assessed as downregulation of Cyclin B1 at 20 to 60 nM incubated for 48 hrs by Western blot analysis; assay type: functional, cell-based; details: dose 20-60 nM; how it was run: as §2
MGC-803 [19] = assay: Induction of apoptosis in human MGC-803 cells assessed as downregulation of c-IAP1 at 20 to 60 nM incubated for 48 hrs by Western blot analysis; assay type: functional, cell-based; details: dose 20-60 nM; how it was run: as §1
MGC-803 [20] = assay: Induction of apoptosis in human MGC-803 cells assessed as late apoptotic cells at 40 nM incubated for 48 hrs by annexin V-FITC and PI staining based flow cytometry analysis (reference value: 4.1 %); assay type: functional
SGC-7901 [21] = assay: Induction of apoptosis in human SGC-7901 cells assessed as late apoptotic cells at 20 nM incubated for 48 hrs by annexin V-FITC and PI staining based flow cytometry analysis (reference value: 2.4 %); assay type: functional
SGC-7901 [22] = assay: Induction of apoptosis in human SGC-7901 cells assessed as downregulation of c-IAP1 at 20 to 60 nM incubated for 48 hrs by Western blot analysis; assay type: functional, cell-based; details: dose 20-60 nM; how it was run: as §1
SGC-7901 [23] = assay: Induction of apoptosis in human SGC-7901 cells assessed as upregulation of FADD at 20 to 60 nM incubated for 48 hrs by Western blot analysis; assay type: functional, cell-based; details: dose 20-60 nM; how it was run: as §2
SGC-7901 [24] = assay: Induction of cell cycle arrest in human SGC-7901 cells assessed as increase in G2/M phase accumulation incubated for 24 hrs by PI staining based flow cytometry analysis; assay type: functional; details: dose 20-60 nM
How it was run: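 Cells in RPMI-1640/10% FBS at 37 °C, 5% CO2, exposed to 20, 40 and 60 nM for 24 h before flow cytometric cell-cycle distribution analysis.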

SGC-7901 [25] = assay: Activation of Hippo signaling pathway in human SGC-7901 cells assessed as decrease in c-MYC expression incubated for 48 hrs by Western blot analysis; assay type: cell-based; details: filed as activator, dose 20-60 nM; how it was run: as §3
SGC-7901 [26] = assay: Induction of apoptosis in human SGC-7901 cells assessed as downregulation of c-IAP2 at 20 to 60 nM incubated for 48 hrs by Western blot analysis; assay type: functional, cell-based; details: dose 20-60 nM; how it was run: as §2

IC50 (HCT-116): 182 nM | IC50 (MGC-803 [10]): 35 nM
SMILES: COc1ccc(CN(C(=O)CSc2nc3ccccc3s2)c2cc(OC)c(OC)c(OC)c2)cc1O
Activity (SGC-7901 [1]): 19.1% | Activity (MGC-803 [2]): Active | Activity (MGC-803 [3]): 4.1% | Activity (SGC-7901 [4]): Active | Activity (MGC-803 [5]): 10.2% | Activity (MGC-803 [6]): Active | Activity (SGC-7901 [7]): Active | Activity (MGC-803 [8]): Active | Activity (SGC-7901 [9]): Active | Activity (MGC-803 [11]): Non-Toxic | Activity (MGC-803 [12]): Active | Activity (MGC-803 [13]): Active | Activity (MGC-803 [14]): Active | Activity (SGC-7901 [15]): Dose-dependent effect | Activity (SGC-7901 [16]): Active | Activity (SGC-7901 [17]): Active | Activity (SGC-7901 [18]): Active | Activity (MGC-803 [19]): Active | Activity (MGC-803 [20]): 10.1% | Activity (SGC-7901 [21]): 4.2% | Activity (SGC-7901 [22]): Active | Activity (SGC-7901 [23]): Active | Activity (SGC-7901 [24]): Dose-dependent effect | Activity (SGC-7901 [25]): Dose-dependent effect | Activity (SGC-7901 [26]): Active

— ChEMBL document CHEMBL4765386, “Discovery of tertiary amide derivatives incorporating benzothiazole moiety as anti-gastric cancer agents in vitro via inhibiting tubulin polymerization and activating the Hippo signaling pathway” (Eur J Med Chem, 2020)
